From PubChem
Apaf-1 inh – inhibitors of human Apaf-1 apoptosome, primary screen, biochemical, DEVD-Rh110 fluorescence, uHTS; 330,000 compounds, 0.71% hits; inhibition, % at 20 µM; AID 489030, 2010; reconstituted apoptosome caspase-3 activity; Apoptotic protease-activating factor 1 (Homo sapiens), O14727; active = inhibition of at least 40% at 20 µM;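 note: plate controls were DMSO wells for no effect and DEVD-CHO caspase inhibitor wells for full effect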
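Material: cell-free apoptosome with Apaf-1, procaspase-3 and caspase-9; Buffer or medium: Hepes pH 7.5 with detergent and BSA; Reagent: cytochrome c trigger plus (Z-DEVD)2-Rh110 caspase-3 substrate; Times: compound with Apaf-1, dATP, procaspase-3 30 min, then 50 min reaction, room temperature; Technique: Rh110 fluorescence intensity.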
MEKK2 WT-MEK5 – modulators of MEK5 binding to wildtype MEKK2, primary screen, biochemical, multiplex bead flow cytometry, Alexa488-MEK5; binding response (% of control), % at 10 µM; 290,000 compounds, 1.1% hits; Mitogen-activated protein kinase kinase kinase 2 (Homo sapiens), Q9Y2U5; Alexa488-MEK5 binding to MEKK2 WT; actives lie on both sides; in the data active = binding response below about 67% or above about 130%; inconclusive = no clear call, values can overlap the other calls; inactive = in between
UBC13 polyUb – UBC13 polyubiquitin chain formation inhibitors, primary screen, biochemical, TR-FRET, uHTS; inhibition, % at 20 µM; Ubiquitin-conjugating enzyme E2 N (Homo sapiens), P61088; 330,000 compounds, 0.47% hits; AID 485273, 2010; in the data active = inhibition above about 45%, passing the limit was not always enough; inconclusive = no clear call, values can overlap the other calls
Target sequence (P61088 whole entry, looked up): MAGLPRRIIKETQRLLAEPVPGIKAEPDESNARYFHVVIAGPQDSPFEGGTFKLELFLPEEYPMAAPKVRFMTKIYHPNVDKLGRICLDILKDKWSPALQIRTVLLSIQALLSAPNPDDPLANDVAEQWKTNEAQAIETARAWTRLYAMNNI
PREPL inh – PREPL enzyme inhibitors, primary screen, biochemical, fluorescence polarization. Prolyl endopeptidase-like (Homo sapiens), Q4J6C6. inhibition, % at 5.96 µM. AID 2751, 2010. recombinant PREPL, fluorescence polarization activity-based probe. 320,000 compounds, 0.68% hits; in the data active = inhibition above about 43%;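 note: 0% = enzyme with DMSO and 100% = wells lacking enzyme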
MEKK3 PB1 HTS – modulators of MEKK3-MEK5 PB1 binding, primary screen, biochemical, wildtype MEKK3, multiplex bead flow cytometry, Alexa488-MEK5 | 290,000 compounds, 1.4% hits | binding response (% of control), % at 10 µM | Mitogen-activated protein kinase kinase kinase 3 (Homo sapiens), Q99759 | bead-based flow cytometry, Alexa488-MEK5 binding to MEKK3; actives lie on both sides; 0 = blocked by unlabeled MEK5, 100 = vehicle;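 active = binding response more than 3 SD above or below the average of its plate-row segment, actives on both sides; inconclusive = wells at one plate position flagged as instrument error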;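 note: Alexa488 bead fluorescence after subtracting the streptavidin-only scavenger bead signal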
Target sequence (Q99759 whole entry, looked up): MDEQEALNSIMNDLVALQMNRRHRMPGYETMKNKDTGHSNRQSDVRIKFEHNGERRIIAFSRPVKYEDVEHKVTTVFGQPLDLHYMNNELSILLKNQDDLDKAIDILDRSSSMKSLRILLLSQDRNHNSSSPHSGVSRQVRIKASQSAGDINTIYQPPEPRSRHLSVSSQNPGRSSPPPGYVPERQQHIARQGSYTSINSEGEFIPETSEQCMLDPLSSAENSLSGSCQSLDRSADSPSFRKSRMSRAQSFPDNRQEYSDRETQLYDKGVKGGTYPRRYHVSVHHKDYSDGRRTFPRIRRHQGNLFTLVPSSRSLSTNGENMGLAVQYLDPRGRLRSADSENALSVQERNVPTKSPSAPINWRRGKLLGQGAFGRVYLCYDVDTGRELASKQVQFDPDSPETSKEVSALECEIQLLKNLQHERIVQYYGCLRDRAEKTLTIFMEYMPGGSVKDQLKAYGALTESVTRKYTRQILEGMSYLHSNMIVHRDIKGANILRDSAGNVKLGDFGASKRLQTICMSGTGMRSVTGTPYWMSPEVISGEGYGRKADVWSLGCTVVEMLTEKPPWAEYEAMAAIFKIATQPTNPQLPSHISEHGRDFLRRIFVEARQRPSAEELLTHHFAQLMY
MEKK2 mut-MEK5 – MEK5 binding signal on mutant MEKK2 PB1, primary screen, biochemical, multiplex bead flow cytometry, Alexa488-MEK5; Alexa488-MEK5 binding to MEKK2 mutant; percent response, % at 10 µM; 290,000 compounds, 0.35% hits; in the data active = percent response above about 24%, passing the limit was not always enough
MEKK2wt confirm – modulators of MEK5 binding to wildtype MEKK2, confirmation, biochemical, single concentration, multiplex bead flow cytometry; shares compounds with MEKK3 PB1 HTS; Alexa488-MEK5 binding to MEKK2 WT; actives lie on both sides; binding response (% of control), % at 10 µM; 5,900 compounds, 2.4% hits; in the data active = binding response below about 16% or above about 210%; inactive = in between
MEKK2mut confirm – mutant MEKK2 PB1-MEK5 binding signal retest – biochemical, single concentration, multiplex bead flow cytometry, confirmation; shares compounds with MEKK3 PB1 HTS; 5,900 compounds, 2% hits; percent response, % at 10 µM; Alexa488-MEK5 binding to MEKK2 mutant; AID 1893, 2009; in the data active = percent response mostly above about 71%, no sharp cut-off; inactive = mostly below about 38%;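 note: higher means compound restores mutant binding toward wildtype level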
MEKK3-MEK5 inh – MEKK3 wild-type PB1 binding to MEK5, inhibitors, confirmation, biochemical, bead multiplex flow cytometry, single concentration, wildtype. shares compounds with MEKK3 PB1 HTS. Alexa488-MEK5 binding to MEKK3; hits give low values. binding response (% of control), % at 10 µM. 5,900 compounds, 1.8% hits. AID 1894, 2009;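 active = binding response below 72% of control, or above a set upper limit, though filed actives all read lower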;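 note: 100% = DMSO only wells and 0% = binding blocked by excess unlabeled MEK5; lower values mean stronger disruption of MEK5 binding to MEKK3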
* marks the source's active call; other numbers are inactive results; ? = inconclusive; . = not tested or not shown; [ ] = another dose, or the depositor's remark. This is a sample that favours compounds with a hit; in the whole collection about 3.1% have one here.

SMILES	Apaf-1 inh	MEKK2 WT-MEK5	UBC13 polyUb	PREPL inh	MEKK3 PB1 HTS	MEKK2 mut-MEK5	MEKK2wt confirm	MEKK2mut confirm	MEKK3-MEK5 inh
CCc1cc2c(SCC(=O)N3CCCC3=O)ncnc2s1	-0.1	.	1.2	6.3	.	.	.	.	.
OCCN(Cc1ccccc1)C(=S)NC1CCCCC1	2.8	96.0	1.1	-4.0	102.0	-5.0	.	.	.
COc1ccc(C(C(=O)NC(C)(C)C)N(C(=O)CNC(=O)c2cccs2)c2cccnc2)cc1OC (centres undefined)	0.8	99.0	5.2	-2.1	102.0	5.0	.	.	.
NC(=O)c1ccc(NC(=O)CSc2nc3ccccc3c(=O)n2CCCN2CCOCC2)cc1	-6.7	.	2.5	2.8	.	.	.	.	.
O=C(CCc1nc(-c2ccccc2F)no1)NC1CCN(Cc2ccccc2)CC1	-11.3	121.0	22.2	12.7	106.0	24.0*	108.0	0.0	97.0
COc1ccc(CCNc2ccc(C(CC(N)=O)NC(=O)c3cc(OC)ccc3OC)cc2[N+](=O)[O-])cc1 (centres undefined)	10.6	97.0	-21.0	4.0	104.0	-4.0	.	.	.
c1ccc(-[n+]2nc(Nc3cccc4ccccc34)sc2-c2c3ccccc3cc3ccccc23)cc1	29.4	.	-92.7	29.9	.	.	.	.	.
Cc1nc(N2CCN(Cc3ccccc3)CC2)c(C#N)c2c1COC(C)(C)C2	12.7	97.0	4.4	12.8	79.0*[inhibitor]	1.0	104.0	-1.0	100.0
O=C1/C(=C/c2cccs2)SC(=S)N1NS(=O)(=O)c1ccccc1	-8.8	102.0	-12.5	-5.4	103.0	1.0	.	.	.
CCCCCCc1cc2cc(S(=O)(=O)c3ccc(F)cc3)c(=O)oc2cc1O	14.8	103.0	-4.9	-4.5	138.0*	0.0	105.0	-1.0	104.0
CN1CCc2c(sc3nc(SCC(N)=O)n(-c4ccccc4)c(=O)c23)C1	5.2	105.0	-10.7	34.8	99.0	79.0*	94.0	-6.0	99.0
Cc1cccc(NC(=O)CN2C(=O)N/C(=C\c3ccc(-c4cccc(C(=O)O)c4)o3)C2=O)c1	3.3	52.0*[inhibitor]	4.8	8.9	70.0*[inhibitor]	-31.0	105.0	8.0	109.0
CCOC(=O)c1nc(Nc2cc(Cl)ccc2OC)c2ccccc2n1	6.5	105.0	12.3	-4.1	100.0	5.0	.	.	.
Cc1ccc(NC(=O)CSCC(=O)Nc2ccccc2C(=O)NC2CC2)cc1	6.8	.	4.8	.	.	.	.	.	.
CCN(CC#CCC1(O)c2ccccc2-c2ccccc21)CCO	-0.8	84.0	-4.1	-2.6	77.0*[inhibitor]	-13.0	95.0	-6.0	98.0
COc1ccc(C2=NN(c3ccc(C=O)cc3)C(c3ccccc3)C2)cc1 (centres undefined)	24.1	94.0	7.1	9.2	104.0	0.0	.	.	.
CCCC(C)C(=O)OCC(=O)NCc1ccc(OC)c(OC)c1 (centres undefined)	-6.4	101.0	-10.3	-7.4	102.0	-2.0	.	.	.
O=C(CSc1nnc(CNc2cccc(Cl)c2)o1)OC1CCCCC1	16.1	106.0	6.4	18.3	103.0	1.0	.	.	.
O=c1c(C=NCCN2CCNCC2)c(-c2ccccc2)[nH]n1-c1ccc([N+](=O)[O-])cc1	9.8	179.0*	21.0	2.8	118.0	31.0	142.0	45.0	107.0
CSc1ccccc1C(=O)N1CCN(S(=O)(=O)c2sc(C(=O)O)c(C)c2C(=O)O)CC1	-6.9	.	-10.7	10.0	.	.	.	.	.
CN(C)CCNC(=O)c1sc2nc(-c3ccccc3)cc(C(F)(F)F)c2c1N	12.2	158.0*	28.9	26.5	109.0	14.0	139.0	18.0	100.0
CCn1c(SCC(=O)NCc2ccco2)nc2ccccc2c1=O	3.9	87.0	8.5	17.9	102.0	-8.0	.	.	.
CCC(C)(C)n1nnnc1C(c1cccnc1)N1CCN(c2cccc(C(F)(F)F)c2)CC1 (centres undefined)	27.3	120.0	-3.1	2.0	123.0*	7.0	101.0	-2.0	102.0
CN(C)c1nc(Oc2ccc(/C=N/O)cc2)nc(N(C)C)n1	-2.5	102.0	1.4	-12.2	103.0	8.0	.	.	.
CCOc1ccc(N(Cc2cc3cc(C)ccc3[nH]c2=O)S(=O)(=O)c2ccccc2)cc1	6.6	97.0	9.6	-10.6	101.0	4.0	.	.	.
SMILES	Apaf-1 inh	MEKK2 WT-MEK5	UBC13 polyUb	PREPL inh	MEKK3 PB1 HTS	MEKK2 mut-MEK5	MEKK2wt confirm	MEKK2mut confirm	MEKK3-MEK5 inh
CC(C)(C)c1ccc(C(=O)NCC(=O)NCC(C)(C)N2CCOCC2)cc1	3.1	.	-2.4	.	.	.	.	.	.
O=C(Cn1cnc2ccccc21)N/N=C/c1ccccc1[N+](=O)[O-]	-6.1	105.0	-12.4	21.6	138.0*	0.0	99.0	0.0	97.0
COc1cc2c(cc1NC(=S)Nc1cccc(C(F)(F)F)c1)oc1ccccc12	1.4	153.0*	4.2	21.9	102.0	19.0	126.0	-7.0	101.0
CC1CCN(CCCNC(=O)c2ccc(Cn3c(=S)[nH]c4ccc(Br)cc4c3=O)cc2)CC1	2.1	166.0*	?	18.2	103.0	38.0	190.0	50.0	108.0
O=C(COC(=O)C1CCC(N2C(=O)C3C4CCC(C4)C3C2=O)CC1)c1ccc(F)cc1 (centres undefined)	10.8	100.0	5.0	0.7	104.0	3.0	.	.	.
O=C(CCS(=O)(=O)c1cccs1)N1CCN(c2ccc(F)cc2)CC1	0.1	118.0	3.5	-6.0	122.0*	7.0	69.0	-21.0	71.0*
CCCCCCc1cc2cc(-c3nnc(-c4ccccc4O)o3)c(=O)oc2cc1O	-139.7	71.0*[inhibitor]	-64.0	16.2	101.0	5.0	100.0	-1.0	108.0
CC(C)(C)NC(=O)CN(Cc1cccs1)C(=O)CNS(=O)(=O)c1ccc(F)cc1	5.3	84.0	-6.7	6.5	94.0	-13.0	.	.	.
CCCCCCCCCn1ccc(=N)cc1	3.1	140.0*	5.3	-1.8	131.0*	31.0	112.0	6.0	104.0
Cc1ccc2nc(N(CCCN(C)C)C(=O)COc3ccc(Cl)cc3)sc2c1	-13.5	180.0*	13.9	-76.1	109.0	44.0	149.0	25.0	100.0
